Measurements from different studies.
Protocols differ between the studies behind these lines.
AMY2: Pancreatic alpha-amylase (AMY2, Sus scrofa, UniProt P00690)
D14: D14 (Arabidopsis thaliana, UniProt Q9SQR3)

O=c1c(O)c(-c2ccc(O)c(O)c2)oc2c(Br)c(O)c(Br)c(O)c12
inhibition (AMY2; enzyme activity, inhibitor; 50 µM, 30 min): 70.2%

CCCCC(=O)Nc1ccc(-c2ccc3ncn(CCC)c(=O)c3c2)cn1
remaining binding (Serine/threonine-protein kinase 24 (STK24, Homo sapiens, UniProt Q9Y6E0); binding, competition with immobilised ligand; 0.5 µM): 97%

C#Cc1cc(-c2cc(Nc3nc(N[C@@H](C)c4ccc(F)cn4)ncc3Cl)n[nH]2)ccc1C=O
inhibition (MAP kinase-activated protein kinase 5 (MAPKAPK5, Homo sapiens, UniProt Q8IW41); enzyme activity, inhibitor; 0.2 µM): 14.9%

Cc1cc(S(=O)(=O)N[C@H]2CC[C@H](CN3CCN(c4ccc(C5CCC(=O)NC5=O)cc4F)CC3)CC2)ccc1Nc1ncc(C(F)(F)F)c(N2CCC[C@](C)(O)C2)n1 (stereo partly drawn)
remaining binding (Cyclin-dependent kinase 4 (CDK4, Homo sapiens, UniProt P11802); binding, competition with immobilised ligand; 1 µM): 100%

C1=C/COCc2cc(ccc2OCCN2CCCC2)Nc2nccc(n2)-c2cccc(c2)COC/1
remaining binding (Serine/threonine-protein kinase Nek7 (NEK7, Homo sapiens, UniProt Q8TDX7); binding; 0.1 µM): 40%

CC(=O)/C=C/C=C(C)/C=C/C1=C(C)CC(O)CC1(C)C (stereo in doubt)
ΔTm (D14; thermal stability, DSF; 100 µM): 4.84 °C

O=c1cc(-c2ccc(O)cc2)oc2c(Br)c(O)c(Br)c(O)c12
inhibition (AMY2; enzyme activity, inhibitor; 50 µM): 69.3%

CC1=C(/C=C/C(C)=C/C=O)C(C)(C)CCC1
ΔTm (D14; thermal stability, DSF; 1 µM): 0 °C

COc1cc(O)c2c(c1)O[C@H](c1ccccc1)CC2=O
inhibition (AMY2; enzyme activity, inhibitor; 50 µM): 12.8%

CC1=C(/C=C/C(C)=C/C=O)C(C)(C)C[C@H](O)C1
ΔTm (D14; thermal stability, DSF; 10 µM): 0.16 °C

O=c1cc(-c2ccc(O)c(O)c2)oc2cc(O)cc(O)c12
inhibition (AMY2; enzyme activity, inhibitor; 50 µM, 30 min): 97.5%

NC/C(=C\F)COc1cccc(Cn2c(=S)[nH]c(=O)c3[nH]cnc32)c1
inhibition (Muscarinic acetylcholine receptor M2 (CHRM2, Homo sapiens, UniProt P08172); ligand displacement, radioligand; 10 µM): < 50%

Cc1cc(O)c(-c2ccc([C@@H](C)CN(C)C)cc2)c2c1[nH]c(=O)c1sccc12
inhibition (Ribosomal protein S6 kinase alpha-1, C-terminal kinase domain (RPS6KA1, Homo sapiens, UniProt Q15418); enzyme activity, inhibitor; 0.1 µM): -4.95%

O=c1c(O)c(-c2ccc(O)c(O)c2)oc2cc(O)cc(O)c12
inhibition (AMY2; enzyme activity, inhibitor; 50 µM): 94.1%

CC1=CC(O/C=C2/C(=O)OC3c4ccccc4CC23)OC1=O (racemic)
ΔTm (D14; thermal stability, DSF; 1 µM): -0.035 °C
